Measured values taken from ChEMBL document CHEMBL1123950, “N-(Retinoyl)amino acids. Synthesis and chemopreventive activity in vitro” (1988).

What was measured:
L1210 [1] = test: Inhibition of proliferation of L1210 cells in culture at a conc 20 ug/mL; assay type: functional, Mus musculus; design: scale not given: the % may be the effect or the level left
Summary of the method: (§1)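 L1210 suspension of about 10⁵ cells treated with retinoid at 1-40 μg/mL, 37 °C for 48 h; cells counted at 0 and 48 h, three cultures averaged per concentration. % of control = 100 × (treated 48 h − 0 h count)/(control 48 h − 0 h count).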

HEp-2 [2] = test: Viability of human epidermoid carcinoma cells (H.Ep-2) at a conc 10 ug/mL; assay type: functional
Summary of the method: (§2)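 Human epidermoid carcinoma H.Ep.-2 cells, clone-colony viability assay with retinoid at 1-40 μg/mL; incubated 37 °C for 12 days, stained, colonies counted. % of control = 100 × treated colonies/control colonies.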

L1210 [3] = test: Inhibition of proliferation of L1210 cells in culture at a conc 10 ug/mL; assay type: functional, Mus musculus; design: scale not given: the % may be the effect or the level left; summary of the method: as §1
HEp-2 [4] = test: Viability of human epidermoid carcinoma cells (H.Ep-2) at a conc 40 ug/mL; assay type: functional; summary of the method: as §2
HEp-2 [5] = test: Viability of human epidermoid carcinoma cells (H.Ep-2) at a conc 1 ug/mL; assay type: functional; summary of the method: as §2
HEp-2 [6] = test: Viability of human epidermoid carcinoma cells (H.Ep-2) at a conc 20 ug/mL; assay type: functional; summary of the method: as §2
L1210 [7] = test: Inhibition of proliferation of L1210 cells in culture at a conc 1 ug/mL; assay type: functional, Mus musculus; design: scale not given: the % may be the effect or the level left; summary of the method: as §1
Cricetinae gen. sp. [8] = test: Reversal of keratinization in vitamin A deficient hamster trachea culture; assay type: functional, Cricetulus griseus; conditions: read-out: ED50 (the source's name)
Summary of the method: (§3)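 Tracheas from 29-31-day-old hamsters kept on a vitamin A free diet, cultured in serum-free CMRL 1066 (insulin 1.0 μg/mL, hydrocortisone hemisuccinate 0.1 μg/mL, glutamine 2 mM, Garamycin 50 μg/mL), 50% O2/45% N2/5% CO2, rocked at 36 °C. Retinoid-free for 3 days, then retinoid in DMSO (0.1% final) for 7 days. Fixed in formalin; squamous metaplasia graded mild 2-10%, marked 10-40%, severe >40%.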

Cricetinae gen. sp. [9] = test: Cultures with mild degree of squamous metaplasia at a conc of 10e-9 M; assay type: functional, Cricetulus griseus
Summary of the method: (§4)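 Tracheas from 29-31-day-old hamsters fed a vitamin A free diet; cultured in serum-free CMRL 1066 (insulin 1.0 μg/mL, hydrocortisone hemisuccinate 0.1 μg/mL, glutamine 2 mM, Garamycin 50 μg/mL), 50% O2/45% N2/5% CO2, rocked, 36 °C. Retinoid-free 3 days, then retinoid in DMSO (final 0.1%) for 7 days; medium and gas changed three times. Formalin-fixed day 10; squamous metaplasia graded: mild 2-10%, marked 10-40%, severe >40%.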

Cricetinae gen. sp. [10] = test: Cultures with severe degree of squamous metaplasia at a conc of 10e-8 M; assay type: functional, Cricetulus griseus; summary of the method: as §4
Cricetinae gen. sp. [11] = test: Cultures with minimal degree of squamous metaplasia at a conc of 10e-9 M; assay type: functional, Cricetulus griseus; summary of the method: as §4
Cricetinae gen. sp. [12] = test: Cultures with mild degree of squamous metaplasia at a conc of 10e-10 M; assay type: functional, Cricetulus griseus; summary of the method: as §4
Cricetinae gen. sp. [13] = test: Cultures with no evidence of squamous metaplasia at a conc of 10e-10 M; assay type: functional, Cricetulus griseus; summary of the method: as §4
Cricetinae gen. sp. [14] = test: Cultures with no evidence of squamous metaplasia at a conc of 10e-8 M; assay type: functional, Cricetulus griseus; summary of the method: as §4
Cricetinae gen. sp. [15] = test: Cultures with severe degree of squamous metaplasia at a conc of 10e-9 M; assay type: functional, Cricetulus griseus; summary of the method: as §4
Cricetinae gen. sp. [16] = test: Cultures with severe degree of squamous metaplasia at a conc of 10e-10 M; assay type: functional, Cricetulus griseus; summary of the method: as §4
Cricetinae gen. sp. [17] = test: Reversal of keratinization in vitamin A deficient hamster trachea culture at a conc of 10e-8 M; assay type: functional, Cricetulus griseus; conditions: read-out: ED50 (the source's name); summary of the method: as §3
Cricetinae gen. sp. [18] = test: Cultures with mild degree of squamous metaplasia at a conc of 10e-8 M; assay type: functional, Cricetulus griseus; summary of the method: as §4
Cricetinae gen. sp. [19] = test: Cultures with minimal degree of squamous metaplasia at a conc of 10e-10 M; assay type: functional, Cricetulus griseus; summary of the method: as §4
Cricetinae gen. sp. [20] = test: Cultures with no evidence of squamous metaplasia at a conc of 10e-9 M; assay type: functional, Cricetulus griseus; summary of the method: as §4
Cricetinae gen. sp. [21] = test: Cultures with marked degree of squamous metaplasia at a conc of 10e-9 M; assay type: functional, Cricetulus griseus; summary of the method: as §4
Cricetinae gen. sp. [22] = test: Cultures with marked degree of squamous metaplasia at a conc of 10e-10 M; assay type: functional, Cricetulus griseus; summary of the method: as §4
Cricetinae gen. sp. [23] = test: Cultures with marked degree of squamous metaplasia at a conc of 10e-8 M; assay type: functional, Cricetulus griseus; summary of the method: as §4
Cricetinae gen. sp. [24] = test: Cultures with minimal degree of squamous metaplasia at a conc of 10e-8 M; assay type: functional, Cricetulus griseus; summary of the method: as §4
Cricetinae gen. sp. [25] = test: Cultures with no evidence of squamous metaplasia at a conc of 10e-11 M; assay type: functional, Cricetulus griseus; summary of the method: as §4
Cricetinae gen. sp. [26] = test: Cultures with minimal degree of squamous metaplasia at a conc of 10e-11 M; assay type: functional, Cricetulus griseus; summary of the method: as §4
Cricetinae gen. sp. [27] = test: Cultures with mild degree of squamous metaplasia at a conc of 10e-11 M; assay type: functional, Cricetulus griseus; summary of the method: as §4
Cricetinae gen. sp. [28] = test: Cultures with marked degree of squamous metaplasia at a conc of 10e-11 M; assay type: functional; summary of the method: as §4
Cricetinae gen. sp. [29] = test: Cultures with severe degree of squamous metaplasia at a conc of 10e-11 M; assay type: functional, Cricetulus griseus; summary of the method: as §4

EC50 (Cricetinae gen. sp. [17]) | Compound | Culture (Cricetinae gen. sp. [9]) | Culture (Cricetinae gen. sp. [10]) | Culture (Cricetinae gen. sp. [11]) | Culture (Cricetinae gen. sp. [12]) | Culture (Cricetinae gen. sp. [13]) | Culture (Cricetinae gen. sp. [14]) | Culture (Cricetinae gen. sp. [15]) | Culture (Cricetinae gen. sp. [16]) | Culture (Cricetinae gen. sp. [18]) | Culture (Cricetinae gen. sp. [19]) | Culture (Cricetinae gen. sp. [20]) | Culture (Cricetinae gen. sp. [21]) | Culture (Cricetinae gen. sp. [22]) | Culture (Cricetinae gen. sp. [23]) | Culture (Cricetinae gen. sp. [24]) | Culture (Cricetinae gen. sp. [25]) | Culture (Cricetinae gen. sp. [26]) | Culture (Cricetinae gen. sp. [27]) | Culture (Cricetinae gen. sp. [28]) | further results
– | CCNC(=O)\C=C(C)/C=C/C=C(C)/C=C/C1=C(C)CCCC1(C)C | – | – | – | – | – | – | – | – | – | – | – | – | – | – | – | – | – | – | – | Control (L1210 [1]): 54%; Control (HEp-2 [2]): 13%; Control (L1210 [3]): 77%; Control (HEp-2 [4]): 15%; Control (HEp-2 [5]): 59%; Control (HEp-2 [6]): 10%; Control (L1210 [7]): 84%; EC50 (Cricetinae gen. sp. [8]): 0.3 nM
– | CC1=C(/C=C/C(C)=C/C=C/C(C)=C/C(=O)NCC(=O)O)C(C)(C)CCC1 | – | – | – | – | – | – | – | – | – | – | – | – | – | – | – | – | – | – | – | Control (L1210 [1]): 19%; Control (HEp-2 [2]): 67%; Control (L1210 [3]): 70%; Control (HEp-2 [4]): 13%; Control (HEp-2 [5]): 116%; Control (HEp-2 [6]): 12%; Control (L1210 [7]): 68%
> 10 nM | CC1=C(/C=C/C(C)=C/C=C/C(C)=C/C(=O)NC(CCC(=O)O)C(=O)O)C(C)(C)CCC1 (stereo not given) | 50% | 0% | 0% | 29% | 14% | 38% | 0% | 0% | 12% | 14% | 25% | 25% | 43% | 50% | 0% | – | – | – | – | –
0.7 nM | CC1=C(/C=C/C(C)=C/C=C/C(C)=C\C(=O)NC(C)C(=O)O)C(C)(C)CCC1 (stereo not given) | 13% | 0% | 0% | 21% | 36% | 100% | 0% | 7% | 0% | 0% | 47% | 40% | 36% | 0% | 0% | 14% | 0% | 0% | 71% | Culture (Cricetinae gen. sp. [29]): 15%
– | CC1=C(/C=C/C(C)=C/C=C/C(C)=C\C(=O)Nc2ccc(O)cc2)C(C)(C)CCC1 | – | – | – | – | – | – | – | – | – | – | – | – | – | – | – | – | – | – | – | EC50 (Cricetinae gen. sp. [8]): > 1 nM
0.5 nM | CC1=C(/C=C/C(C)=C/C=C/C(C)=C\C(=O)NC(CC(C)C)C(=O)O)C(C)(C)CCC1 (stereo not given) | 29% | 0% | 0% | 14% | 29% | 72% | 0% | 0% | 14% | 0% | 57% | 14% | 57% | 14% | 0% | 33% | 0% | 0% | 50% | Culture (Cricetinae gen. sp. [29]): 17%
0.6 nM | CC1=C(/C=C/C(C)=C/C=C/C(C)=C\C(=O)NC(Cc2ccccc2)C(=O)O)C(C)(C)CCC1 (stereo not given) | 20% | 7% | 0% | 21% | 29% | 60% | 7% | 14% | 13% | 0% | 53% | 20% | 36% | 20% | 0% | 29% | 0% | 14% | 43% | Culture (Cricetinae gen. sp. [29]): 14%
